Experimental data from article PMC5075014 (Medicinal Chemistry Research, 2016).

Tested on: MCF-7 (human breast cancer) cell line
Test: WST-1 assay, anticancer activity, breast cancer MCF-7
Type: cell-based
Settings: MCF-7 cell line
How it was run: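 Cells were grown at 37 °C under 5 % CO2 and seeded at 1 × 10^4 cells/well in DMEM with 10 % FCS, streptomycin and penicillin. They were exposed to the test compound at 0–100 μg/mL for 72 h, then given WST-1 for 1 h. Absorbance was read at 450 nm against a background control, with a 600 nm reference. Values are means of at least two independent experiments run in triplicate.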

CN(C)CCCN1c2ccccc2Sc2cccnc21 [Prothipendyl, 10-dimethylaminopropyl-1-azaphenothiazine]
times less active than the most active diazaphenothiazines: 5-6 times
